Yeast eIF2B: eIF2B (yeast) activity modulation | S. cerevisiae eIF2B-epsilon R284H, GCN4-lacZ luminescence | inhibition, % at 25 µM (by protocol) | hit rate 0.91% among 27,000 | AID 688;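 active means mutant luminescence inhibited past about 50% while wild type luminescence and mutant growth stay under set limits, limit read from the data; inconclusive means mutant versus wild type luminescence inhibition gap past a set limit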
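Material – yeast eIF2B-epsilon R284H mutant carrying GCN4–beta-galactosidase fusion · Medium – YPD yeast growth medium · Compound – one concentration, 25 µM, 0.25% DMSO · Times – 16 h at 30 °C exposure · Signal – Beta-Glo luminescence plus absorbance at 595 nm · Read-out – % inhibition of reporter signal and growth versus controls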
Yeast tox: Inhibitors of S. cerevisiae growth, toxicity. S. cerevisiae wild-type growth, A595 turbidity, 16 h. growth inhibition, % at 25 µM (by protocol). hit rate 0.3% among 30,000. AID 685;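 active means mutant and wild-type yeast strains alike exhibit over 30% growth inhibition; inconclusive means a strain exceeds 50% while the second remains under 30%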
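Schedule: 16 h growth with compound, 30 °C. System: yeast, wild-type or eIF2Bepsilon-R284H mutant. Doses: one dose, 25 µM compound[…]. Buffer or medium: YPD. Signal: turbidity measured as absorbance at 595 nm. Read-out basis: growth inhibition (%) versus cell controls and blanks.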
Of the large screens only hits and unclear results are named; the others gave an inactive call. Rows were chosen to be rich in hits. Some 1.1% of all compounds tested hit in one or more screens of this group.

COC(=O)Cc1cc(=O)[nH]c(/N=C(\N)Nc2ccccc2C)n1	none
O=C1c2ccccc2NC(c2ccccn2)N1c1ccccc1F (stereo not drawn)	none (no result: Yeast eIF2B)
Clc1ccc2c(c1)C(N1CCNCC1)Cc1ccccc1S2 (stereo not drawn)	Yeast tox 86.0
COc1cc(S(=O)(=O)N(Cc2ccc(C)cc2)Cc2ccco2)ccc1-n1cnnn1	none
N/C(Cc1ccc([N+](=O)[O-])cc1)=N\OC(=O)c1ccc2ccccc2c1	Yeast tox 64
CCCCSc1nc2sc3c(c2c(=O)[nH]1)CCC3	none
c1ccc2c(N3CCCC3)nc(-c3ccncc3)nc2c1	none (no result: Yeast tox)
COC(=O)c1cc2nc(-c3ccc(OC)cc3)cc(C(F)(F)F)n2n1	none
CC(Sc1c[nH]c2ccccc12)C(=O)O (stereo not drawn)	none
Cc1ccc2c(c1)N(CC(=O)N1CCCCCC1)C(=O)CO2	none
CCOc1cc(S(=O)(=O)N2CCCCC2)ccc1F	none
CC(O)/C=C/c1ccc2ccccc2n1 (stereo not drawn)	Yeast tox 31.4
Cc1ccc(C)c(N2CCN(C(=O)Cn3c(=O)[nH]c4ccsc4c3=O)CC2)c1	none (no result: Yeast eIF2B)
C=CCN(C(=O)CCC(=O)O)C1CC(=O)N(c2ccc(OC)cc2)C1=O (stereo not drawn)	Yeast eIF2B 50.4 (no result: Yeast tox)
COc1ccc(C2(O)CCN(Cc3nnnn3Cc3ccc(C)cc3)CC2)cc1	none
CC1=C(C#N)c2nc(N)c(C#N)c(C)c2/C1=C\c1ccccc1	Yeast tox 53.2
COc1ccc(N/C=C(\C#N)c2nc3ccccc3n2C)c(OC)c1	Yeast eIF2B 58.5
COc1cc(C(=O)Nc2sc(C(=O)N3CCOCC3)c(C)c2C#N)cc(OC)c1OC	none
CCCCCOC(=O)Cn1c(SCC(=O)Nc2ccccc2)nc2c1c(=O)[nH]c(=O)n2C	Yeast eIF2B 59.5
CC(Oc1ccc(Cl)cc1Cl)c1nc(-c2ccc(NC(=O)c3ccccn3)cc2)no1 (stereo not drawn)	none
CSc1ccccc1C(=O)NCC1CCCO1 (stereo not drawn)	none (no result: Yeast eIF2B)
CC(C)NC(=O)C(=O)NC1CCCCCC1	none
CCC(=O)OCCNc1cc(Sc2nc3ccccc3s2)c2nonc2c1[N+](=O)[O-]	Yeast tox 52.4 (no result: Yeast eIF2B)
CC(C)OC(=O)CSc1nc2ccccc2s1	none (no result: Yeast eIF2B)
COc1ccc(C(=O)COC(=O)c2ccc(OC)c(OC)c2)cc1OC	none
CCCC(=O)N1CCN(C2=NS(=O)(=O)c3ccccc32)CC1	none
CCOC(=O)Cc1csc(NC(=O)CSc2nc(N)c3c(C)c(C)sc3n2)n1	none (no result: Yeast eIF2B)
COCCN(C(=O)c1ccco1)C(C(=O)NC1CCCC1)c1cccs1 (stereo not drawn)	none (no result: Yeast eIF2B)
CCC(=O)NCCSc1c[nH]c2ccccc12	Yeast eIF2B 61.5
CC(=O)C1=C(C)NC(SCC(N)=O)=C(C#N)C1C (stereo not drawn)	none
CCOC(=O)CSc1nc2c(c(=O)[nH]c(=O)n2C)n1C/C=C(/C)Cl	none
CN(CC(=O)Nc1ccccn1)S(=O)(=O)c1ccc(Cl)cc1	none
CCCOCC1CC2(CC(C)(c3csc(N)n3)OC2=O)C(=O)O1 (stereo not drawn)	Yeast eIF2B 61.2 (no result: Yeast tox)
CCN(CC)C(=O)Cn1nc(C)c2ccccc2c1=O	none
Nc1ccc2oc(CCc3ccccc3)nc2c1	Yeast eIF2B 53
CCc1nnc(NC(=O)C2c3ccccc3Oc3ccccc32)s1	none (no result: Yeast eIF2B)
CCC(C)Cn1c(C(C)O)nc2ccccc21 (stereo not drawn)	none
O=C(CN(CC1CCCO1)C(=O)CCC(=O)Nc1ccccn1)NCc1ccccc1 (stereo not drawn)	none
COc1ccc(S(=O)(=O)CCC(=O)N2c3ccccc3CC2C)cc1 (stereo not drawn)	Yeast eIF2B 55.8
CCOC(=O)N1CCN(C(=O)CN(Cc2ccc(Cl)cc2)S(=O)(=O)c2ccc(C)cc2)CC1	none
CCc1nnc(N2C(=O)c3cccc4cccc(c34)C2=O)s1	none
O=c1c2c3c(sc2n2c(=S)[nH]nc2n1Cc1ccccc1)CN(Cc1ccccc1)CC3	none
CCOC(=O)CSc1nc2sc3c(c2c(=O)[nH]1)CCCC3	Yeast eIF2B 50
CCOC(=O)CSc1nnc2n(C3CCCCC3)c(=O)c3c4c(sc3n12)CCCC4	none
COc1cc(S(=O)(=O)N(Cc2cccnc2)Cc2ccco2)ccc1-n1cnnn1	Yeast eIF2B 52.9
O=C(Nc1ccccc1)C1CC=CCC1C(=O)OCC1CCCO1 (stereo not drawn)	Yeast tox 33
CCCCOC(=O)CSc1n[nH]c(=O)[nH]c1=O	none
C=CCn1c(SCC(=O)OCC)nc2cc(C(=O)NCc3ccco3)ccc2c1=O	none (no result: Yeast eIF2B)
Cn1nnnc1SCC(=O)N1CCc2ccccc2C1	none
O=C(Cn1nnc(-c2cccs2)n1)N1c2ccccc2Sc2ccc(C(F)(F)F)cc21	none
CC(Sc1ccc2ccccc2n1)C(=O)O (stereo not drawn)	none (no result: Yeast eIF2B)
Cc1nc(N2CCN(C(=O)c3ccco3)CC2)c2c3c(sc2n1)CCCC3	Yeast eIF2B 52.6
COc1ccc(/C(N)=N/OC(=O)c2cccc([N+](=O)[O-])c2)cc1	none
COC(=O)C(O)(CC(=O)Nc1cc(Cl)ccc1Cl)C(F)(F)F (stereo not drawn)	none (no result: Yeast tox)
Cc1c(C(=O)N2CCCC2)sc(NC(=O)c2ccc(Cl)cc2)c1C#N	Yeast eIF2B 71
CC(C)NC(=O)CSc1nc2ccccc2c(=O)n1CCCOC(C)C	none
OC(Cn1cncn1)(c1ccccc1)c1ccccc1	Yeast tox 85.8 (no result: Yeast eIF2B)
Cc1cc(C)c(C#N)c(SCC(=O)c2ccc(Cl)cc2Cl)n1	none
Cc1ccc(Cn2nnnc2CN2CCC(O)(c3ccc(F)cc3)CC2)cc1	Yeast eIF2B 69.3
c1ccc(-c2cc3n(c2)CCc2ccccc2-3)cc1	none
COc1cccc(-c2nc(N3CCCCC3C)c3ccccc3n2)c1O (stereo not drawn)	Yeast eIF2B 56.5
Cc1ccc(CSCC(=O)Nc2ccc3c(c2)OCO3)cc1	none (no result: Yeast eIF2B)
COc1ccc(OCC(O)CN2CCCCCC2)cc1 (stereo not drawn)	none
CCc1c(C)nc2cc(-c3ccc(OC)c(OC)c3)nn2c1N1CCCC1	none
Nn1c(COc2cccc(Br)c2)nnc1SCC(=O)N1CCc2ccccc2C1	Yeast eIF2B 50
COc1ccc(CNc2nc3nc4c(c(=O)n3[nH]2)CCC4)cc1	none (no result: Yeast eIF2B)
O=C(Nc1cccnc1)c1cc2nc(C3CC3)cc(C(F)(F)F)n2n1	none
CC(C)CNC(=O)c1cc2nc(C3CC3)cc(C(F)(F)F)n2n1	Yeast eIF2B 56.8
Cc1cc2ncc(C(=O)Nc3ccccc3)c(C)n2n1	Yeast eIF2B 51.9
CC(C)C(=O)N1CCN(C2=NS(=O)(=O)c3ccccc32)CC1	Yeast eIF2B 53.2
CCCC(CCC(=O)NC1CCCCC1)C(=O)O (stereo not drawn)	Yeast eIF2B 91
Cc1nc(N2CCN(c3ccccc3)CC2)c2c3c(sc2n1)CCC3	none
CCC(=O)N(Cc1cc(=O)[nH]c2ccccc12)c1cccc(C)c1	Yeast eIF2B 51.2
CC(C)(C)C(=O)NC1CCN(S(=O)(=O)c2ccc(C(F)(F)F)cc2)CC1	none
Cc1nnc2sc(-c3ccncc3)nn12	Yeast eIF2B 64
